{"source": "ChEMBL document CHEMBL1671706", "about": "(Antimicrob Agents Chemother, 2010)", "key": {"[1]": {"tested_on": "Bacillus anthracis", "test": "Antimicrobial activity against Bacillus anthracis by Etest", "format": "functional"}, "[2]": {"tested_on": "Escherichia coli", "test": "Antimicrobial activity against Escherichia coli MC1000 by macrodilution method", "format": "functional", "procedure,_shortened": "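Luria-Bertani medium, 30°C, shaking at 200 rpm, 14 h. Macrodilution per NCCLS aerobic criteria, with inoculum 5 × 10^5 cells/ml. DMSO-dissolved compounds were diluted 2-fold through the tubes, with a DMSO control. MIC is the lowest concentration preventing visible growth in triplicate, confirmed periodically by no absorbance at 600 nm.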"}, "[3]": {"tested_on": "Pseudomonas aeruginosa", "test": "Antimicrobial activity against Pseudomonas aeruginosa K by macrodilution method", "format": "functional", "procedure,_shortened": "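Grown in Luria-Bertani medium at 37°C, shaking at 200 rpm, 16 h. NCCLS macrodilution with 5 × 10^5 cells/ml inoculum. Compounds in DMSO formed a 2-fold tube dilution series, with a control at equal DMSO. MIC was read visually as the lowest growth-preventing concentration in triplicate, periodically confirmed by no detectable A600.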"}, "[4]": {"tested_on": "Bacillus cereus", "test": "Antimicrobial activity against Bacillus cereus UW85 by macrodilution method", "format": "functional", "procedure,_shortened": "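Tube macrodilution per NCCLS. Strain grown in Luria-Bertani medium, 37°C, shaking at 200 rpm, 16 h. Inoculum 5 × 10^5 cells/ml. DMSO stocks diluted 2-fold through the tubes, with a DMSO-matched control. MIC is the lowest concentration without visible growth in triplicate, occasionally checked as no detectable absorbance at 600 nm.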"}, "[5]": {"tested_on": "Caulobacter vibrioides", "test": "Antimicrobial activity against Caulobacter crescentus CB15N by macrodilution method", "format": "functional", "procedure,_shortened": "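Peptone-yeast extract medium, 30°C, shaking at 200 rpm, 22 h. NCCLS macrodilution from 5 × 10^5 cells/ml. Compounds in DMSO given as a 2-fold tube series, with a control at the highest DMSO level. Endpoint is the lowest concentration preventing growth in triplicate by eye, periodically confirmed by absence of A600.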"}, "[6]": {"tested_on": "Staphylococcus aureus", "test": "Antimicrobial activity against Staphylococcus aureus FRI 100 by macrodilution method", "format": "functional", "procedure,_shortened": "(§1)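 Static culture in Luria-Bertani medium, 37°C, 14 h. NCCLS macrodilution, inoculum 5 × 10^5 cells/ml. Compounds in DMSO were 2-fold serially diluted through the inoculated tubes, with a DMSO-matched control. MIC is the lowest concentration preventing visible growth in triplicate, periodically confirmed by lack of absorbance at 600 nm.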"}, "[7]": {"tested_on": "Staphylococcus aureus", "test": "Antimicrobial activity against Staphylococcus aureus FRI 361 by macrodilution method", "format": "functional", "procedure,_shortened": "as §1"}, "[8]": {"tested_on": "Enterococcus faecalis", "test": "Antimicrobial activity against Enterococcus faecalis 1131 by macrodilution method", "format": "functional", "procedure,_shortened": "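Brain heart infusion medium, static, 37°C, 14 h. NCCLS macrodilution, starting inoculum 5 × 10^5 cells/ml. Compounds in DMSO were 2-fold serially diluted across the inoculated tubes, with a matched DMSO control. MIC is the lowest concentration with no visible growth in triplicate, sometimes verified as no detectable A600.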"}, "[9]": {"tested_on": "Bacillus anthracis", "test": "Antimicrobial activity against Bacillus anthracis Sterne 7702 by macrodilution method", "format": "functional"}, "[10]": {"test": "Toxicity in po dosed female Sherman rat", "format": "organism-based", "settings": "in vivo"}, "[11]": {"test": "Toxicity in po dosed male Sherman rat", "format": "organism-based", "settings": "in vivo"}, "[12]": {"tested_on": "Bacillus cereus", "test": "Antimicrobial activity against Bacillus cereus", "format": "functional"}}, "data": [{"smiles": "CC1(C)S[C@@H]2[C@H](NC(=O)Cc3ccccc3)C(=O)N2[C@H]1C(=O)O", "note": "[PENICILLIN G]", "values": [{"measurement": "MIC", "setting": "[1]", "value": 0.02, "unit": "µM"}]}, {"smiles": "CN(C)[C@@H]1C(O)=C(C(N)=O)C(=O)[C@@]2(O)C(O)=C3C(=O)c4c(O)cccc4[C@@](C)(O)[C@H]3C[C@@H]12", "note": "[TETRACYCLINE]", "values": [{"measurement": "MIC", "setting": "[1]", "value": 0.07, "unit": "µM"}]}, {"smiles": "Oc1ccc(Cl)cc1Cc1cc(Cl)cc(Cc2cc(Cl)cc(Cc3cc(Cl)ccc3O)c2O)c1O", "values": [{"measurement": "MIC", "setting": "[2]", "value": "> 80", "unit": "µM"}, {"measurement": "MIC", "setting": "[3]", "value": "> 80", "unit": "µM"}, {"measurement": "MIC", "setting": "[4]", "value": 0.08, "unit": "µM"}, {"measurement": "MIC", "setting": "[5]", "value": 0.3, "unit": "µM"}, {"measurement": "MIC", "setting": "[6]", "value": 0.16, "unit": "µM"}, {"measurement": "MIC", "setting": "[7]", "value": 0.3, "unit": "µM"}, {"measurement": "MIC", "setting": "[8]", "value": 0.3, "unit": "µM"}, {"measurement": "MIC", "setting": "[9]", "value": 0.16, "unit": "µM"}]}, {"smiles": "Oc1ccc(Cl)cc1Cc1cc(Cl)ccc1O", "note": "[DICHLOROPHEN]", "values": [{"measurement": "LD50", "setting": "[10]", "value": 1680, "unit": "mg/kg"}, {"measurement": "LD50", "setting": "[11]", "value": 1510, "unit": "mg/kg"}, {"measurement": "MIC", "setting": "[2]", "value": 160, "unit": "µM"}, {"measurement": "MIC", "setting": "[3]", "value": "> 320", "unit": "µM"}, {"measurement": "MIC", "setting": "[4]", "value": 10, "unit": "µM"}, {"measurement": "MIC", "setting": "[5]", "value": 20, "unit": "µM"}, {"measurement": "MIC", "setting": "[6]", "value": 20, "unit": "µM"}, {"measurement": "MIC", "setting": "[7]", "value": 20, "unit": "µM"}, {"measurement": "MIC", "setting": "[8]", "value": 80, "unit": "µM"}, {"measurement": "MIC", "setting": "[9]", "value": 5, "unit": "µM"}]}, {"smiles": "Oc1ccc(Cl)cc1Cc1cc(Cl)cc(Cc2cc(Cl)ccc2O)c1O", "values": [{"measurement": "MIC", "setting": "[12]", "value": 0.3, "unit": "µM"}, {"measurement": "MIC", "setting": "[2]", "value": 5, "unit": "µM"}, {"measurement": "MIC", "setting": "[3]", "value": 40, "unit": "µM"}, {"measurement": "MIC", "setting": "[4]", "value": 0.3, "unit": "µM"}, {"measurement": "MIC", "setting": "[5]", "value": 2.5, "unit": "µM"}, {"measurement": "MIC", "setting": "[6]", "value": 0.08, "unit": "µM"}, {"measurement": "MIC", "setting": "[7]", "value": 0.6, "unit": "µM"}, {"measurement": "MIC", "setting": "[8]", "value": 1.3, "unit": "µM"}, {"measurement": "MIC", "setting": "[9]", "value": 0.3, "unit": "µM"}]}, {"smiles": "Oc1ccc(Cl)cc1Cc1cc(Cl)cc(Cc2cc(Cl)cc(Cc3cc(Cl)cc(Cc4cc(Cl)ccc4O)c3O)c2O)c1O", "values": [{"measurement": "MIC", "setting": "[2]", "value": "> 80", "unit": "µM"}, {"measurement": "MIC", "setting": "[3]", "value": "> 80", "unit": "µM"}, {"measurement": "MIC", "setting": "[4]", "value": 0.3, "unit": "µM"}, {"measurement": "MIC", "setting": "[5]", "value": 5, "unit": "µM"}, {"measurement": "MIC", "setting": "[6]", "value": 5, "unit": "µM"}, {"measurement": "MIC", "setting": "[7]", "value": 5, "unit": "µM"}, {"measurement": "MIC", "setting": "[8]", "value": 0.6, "unit": "µM"}, {"measurement": "MIC", "setting": "[9]", "value": 1.3, "unit": "µM"}]}]}
